The values that follow come from paper PMC2688442 (Analytical biochemistry, 2009).

SMILES strings stand for the structures.

One data set has as its system 293T/nNOS cells. The class given is cell-based. The following applies: for Cell health after treatment: 293T/nNOS cells during the period of A23187 stimulation; for Cytotoxicity: by visual inspection under a microscope; for Inhibition of cell growth: experimental conditions of the inhibition assay.
The subject of a further data set is nNOS in 293T/nNOS cells. The data set is described as follows: Activation of nNOS in 293T/nNOS cells by A23187. The class given is cell-based, rat. As to conditions: A23187 5 μM, after the 8 h-incubation, deduced from Fig. 1C. The essentials: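 HEK 293T cells stably transfected with rat nNOS cDNA (lipofection, Geneticin 0.8 mg/ml selection, single-cell cloning, highest-expressing clone), maintained in DMEM with 0.4 mg/ml Geneticin. At ~80% confluence, cells were exposed to 5 μM A23187 or left untreated, alongside WT 293T cells ± A23187. Nitrite in the culture medium was measured by Griess reagent at different times.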

A further data set concerns nNOS over eNOS. As to conditions: cited from earlier work.
In data set [1] the test system is nNOS over eNOS in rat tissue. The following applies: cited from earlier work.

Take `CNc1ccc2oc(C[C@H]3O[C@@]4(CC[C@H]3C)O[C@H]([C@H](C)C(=O)c3ccc[nH]3)[C@H](C)C[C@H]4C)nc2c1C(=O)O` [A23187]: the “Cell death with A23187 stimulation” value in the data set with 293T/nNOS cells (293T/nNOS cells, after 10 h with A23187) is reported as “no obvious cell death”. Also, in the data set on nNOS in 293T/nNOS cells, the Nitrite concentration is given as ~ 18 μM.
On to `N=C(Nc1ccc(CCNCc2cccc(Cl)c2)cc1)c1cccs1` [AR-R17477], for which the “Cell health after treatment” value in the data set on 293T/nNOS cells is recorded as “remained healthy”. For the same molecule, in the data set on 293T/nNOS cells (293T/nNOS cells), the Cytotoxicity entry is on record as “no obvious cytotoxicity” and the “Inhibition of cell growth” value is “Neither compound 3 nor AR-R17477 inhibited cell growth”.
Take `CCSC(N)=NCCC[C@H](N)C(=O)O` [Et-TC, S-ethyl-L-thiocitrulline]: in the data set on nNOS over eNOS, the “Selectivity in vitro for nNOS inhibition over eNOS (in words)” value is recorded as “more selective”.
As for `CSC(N)=NCCC[C@H](N)C(=O)O` [Me-TC, S-methyl-L-thiocitrulline], in data set [1], the “Inhibition of nNOS over eNOS in rat tissue (in words)” value was “better than Et-TC”.
As for `N=C(NCCC[C@H](N)C(=O)O)N[N+](=O)[O-]` [NNA, N^ω-Nitro-L-arginine], the “Cell health after treatment” value with 293T/nNOS cells is given as “remained healthy”. Also, the Cell death result in the data set with 293T/nNOS cells (293T/nNOS cells under the experimental conditions of the inhibition assay) was “No cell death was observed”.
As to `Cc1cc(N)nc(CC2CNCC2NCCNCCc2cccc(F)c2)c1` (centres unmarked) [compound 3, N-[4-(6-amino-4-methylpyridin-2-ylmethyl)pyrrolidin-3-yl]-N′-(3-fluorophenylethyl) ethane-1,2-diamine], in the data set with 293T/nNOS cells (293T/nNOS cells), the Cytotoxicity entry is recorded as “no obvious cytotoxicity” and the “Inhibition of cell growth” value was “Neither compound 3 nor AR-R17477 inhibited cell growth”.
